The list is not random: actives were taken first. Their share in the collection is about 2.3%.
STEP inh = blocks human striatal-enriched tyrosine phosphatase. AID 588621. recombinant STEP, OMFP fluorogenic substrate, fluorescence. 360,000 tested, 0.25% active. inhibition, % at 20 µM;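 active = inhibition at 20 µM, scaled per plate between control wells, above about 37%, limit read from the data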;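 note: 0% = DMSO with enzyme and substrate and 100% = substrate only without enzyme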
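Also added – OMFP at 25 µM · Test system – STEP tyrosine phosphatase · Technique – FITC-channel fluorescence of OMFP product · Schedule – 20 min at room temperature, dark · Evaluation – control-normalized % inhibition with plate pattern correction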
LMPTP inh = LMPTP (human) inhibition; 360,000 tested, 0.22% active; recombinant LMPTP-A, OMFP fluorogenic substrate, fluorescence intensity; inhibition, % at 20 µM; P24666; AID 651560;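 active = compounds that cut the enzyme signal by at least half of the control window in the single-dose screen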;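 note: plate controls were DMSO wells with enzyme plus substrate for no effect and substrate without enzyme for full effect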
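Test system: LMPTP-A phosphatase enzyme. Amount: LMPTP-A at 0.625 nM final in the reaction. Reagent: OMFP substrate, 400 µM final. Times: 50 min at room temperature. Signal: endpoint fluorescence intensity from OMFP dephosphorylation. Read-out basis: % inhibition. Benchmarks: no-enzyme and uninhibited controls.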
DNMT1 inh = blocks human DNA methyltransferase DNMT1. 360,000 tested, 0.83% active. P26358. DNMT1 molecular beacon, Hinp1I cleavage, fluorescence. AID 588458. inhibition (reported as % activation of signal), % at 10 µM; in the data active = inhibition above about 50%
Rpn11 inh = blocks the human proteasome subunit Rpn11; AID 588493; inhibition, % at 20 µM; O00487; human 26S proteasome, Ub4-pepOG fluorescence polarization; 20S core pre-blocked with epoxomicin; 360,000 tested, 0.59% active;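 active = inhibition at 20 µM, scaled to each plate's controls, above about 33%, limit read from the data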
Target sequence (O00487 whole entry, looked up): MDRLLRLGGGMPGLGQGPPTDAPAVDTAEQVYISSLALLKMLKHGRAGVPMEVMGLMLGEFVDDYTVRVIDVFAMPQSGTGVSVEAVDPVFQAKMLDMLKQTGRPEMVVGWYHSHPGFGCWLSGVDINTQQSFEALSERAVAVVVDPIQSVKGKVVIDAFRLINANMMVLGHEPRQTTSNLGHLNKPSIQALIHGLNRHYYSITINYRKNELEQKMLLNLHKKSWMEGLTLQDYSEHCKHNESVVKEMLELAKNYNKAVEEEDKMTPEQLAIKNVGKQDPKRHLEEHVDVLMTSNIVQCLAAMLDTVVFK
Scp1 inh = blocks human Scp-1 phosphatase activity; Q9GZU7; Recombinant Scp1, phosphopeptide, malachite green phosphate absorbance; inhibition, % at 20 µM; 340,000 tested, 0.88% active; AID 493091;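 active = inhibition above about 50% at 20 µM, limit read from the data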;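 note: plate controls were DMSO wells with enzyme for no effect and wells lacking enzyme for full effect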
Target sequence (Q9GZU7 76-261 limits assumed): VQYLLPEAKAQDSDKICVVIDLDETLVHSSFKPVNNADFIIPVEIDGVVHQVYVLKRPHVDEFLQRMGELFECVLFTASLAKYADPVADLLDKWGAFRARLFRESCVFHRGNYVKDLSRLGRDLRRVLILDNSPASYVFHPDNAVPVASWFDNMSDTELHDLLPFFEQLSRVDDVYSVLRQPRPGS
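Test system: SCP-1 phosphatase catalytic domain, residues 76-261 | Compound dosing: One concentration, 20 µM, with 1.0% DMSO | Schedule: 45 min room-temperature reaction, 5 min colour, 30 min stabiliser | Detection: Absorbance at 630 nm | Read-out basis: % inhibition of SCP-1 phosphate liberation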
SUMO1 PPI mod = alters human SUMO1 binding to SIM partners | SUMO1 binding to a labelled peptide, TR-FRET, 1 h | 360,000 tested, 0.33% active | inhibition, % at 20 µM | AID 602429; in the data active = inhibition above about 37%
Target sequence (P63165 whole entry, looked up): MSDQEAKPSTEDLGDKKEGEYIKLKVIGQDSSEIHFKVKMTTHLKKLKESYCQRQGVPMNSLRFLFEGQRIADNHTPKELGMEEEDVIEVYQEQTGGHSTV
Scp1 confirm = Scp-1 (human) inhibition, single-dose confirmed; shares compounds with Scp1 inh; inhibition, % at 20 µM; recombinant SCP-1 catalytic domain, phosphate release, malachite green absorbance; 2,500 tested, 61% active;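 note: plate controls were DMSO with enzyme for no effect and buffer wells lacking enzyme for full effect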
Scp-1 MG ctr = interferes with malachite green readout, flagging false Scp-1 hits; shares compounds with Scp1 inh; Colorimetric interference counterscreen, malachite green absorbance 630 nm; apparent inhibition (interference), % at 20 µM; 2,500 tested, under 10 active; AID 540313;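 note: compounds added after enzyme reaction finished so only phosphate colour detection is probed; plate controls were DMSO wells with completed Scp-1 reaction for no effect and substrate wells lacking enzyme for full effect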
Scp-1 Tm shift = validation of human Scp-1 inhibitors by thermal shift binding; AID 540329; shares compounds with Scp1 inh; thermal shift relative to vanadate control, % at 40 µM; Recombinant SCP1, Sypro Orange thermal shift Tm; 1,500 tested, 25% active;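 active = substances whose mean melting-temperature shift, as a percentage of the reference inhibitor's shift, reaches about 5.3%, limit read from the data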;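 note: 0% = Tm of DMSO wells and 100% = Tm with sodium orthovanadate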
An asterisk follows results filed as active; nt = no result given; ! = repeats disagree.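 Rule for the calls, unless noted: active = inhibition of at least 30% at 20 µM; inactive = the rest.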

SMILES	STEP inh	LMPTP inh	DNMT1 inh	Rpn11 inh	Scp1 inh	SUMO1 PPI mod	Scp1 confirm	Scp-1 MG ctr	others
O=C(O)c1cccc(Nc2nc(-c3ccc([N+](=O)[O-])cc3)nc3ccccc23)c1	13	52*	-10	8	41	-1	nt	nt
COc1ccc(C(=O)Nc2cnc3sc(C)nn3c2=O)cc1	-1	-2	1	-1	51*	4	-17	-19
COc1ccc(/C=N/NC(=O)c2cccc(NC(=O)c3ccc(Cl)cc3)c2)c(OC)c1	4	2	15	-16	83*	14	66*	-15	Scp-1 Tm shift=-15
O=C1NCCN1CCNS(=O)(=O)c1ccc(F)cc1	2	-1	2	-6	-10	1	-19	-16
CCc1cc(C(=O)N2CCCC(C(=O)c3cccc4ccccc34)C2)n(C)n1 (configuration not stated)	4	0	0	-4	-7	-4	nt	nt
CC(C)CNC(=O)c1ccccc1NC(=O)CN(c1ccccc1)S(=O)(=O)N(C)C	0	1	-3	1	-6	-2	nt	nt
Cc1csc(=O)n1CC(=O)Nc1ccc(Cl)c(Cl)c1	-5	2	-8	5	-8	-6	nt	nt
O=C(N[C@@H]1C/C=C\C[C@H](CC(=O)N(CCO)Cc2ccccc2)C(=O)NC[C@@H](c2ccccc2)OC1=O)OCC1c2ccccc2-c2ccccc21	0	4	37	11	-4	-7	nt	nt
CC1NC(=O)NC1CCCCCC(=O)Nc1ccc(F)c(Cl)c1 (configuration not stated)	1	-1	-3	5	0	0	0	-7
O=C(O)CCc1ccc(-c2ccccc2)n1Cc1ccco1	-1	1	27	0	-4	3	nt	nt
COc1ccc(-c2cc3c(=O)n(CC(=O)N4CCN(C)CC4)ncn3n2)cc1	2	-1	4	6	2	-3	nt	nt
CC(=O)N1CCOc2ccc(S(=O)(=O)NC[C@H]3O[C@@H](n4ccc(=O)[nH]c4=O)[C@H](O)[C@@H]3O)cc21	-2	-1	2	-2	8	-1	-17	-16
Cc1ccc(NC(=O)c2nc[nH]c2C(=O)NCCCCCCNC(=O)c2[nH]cnc2C(=O)Nc2ccc(C)cc2)cc1	-4	1	28	-2	-14	3	nt	nt
CCOC(=O)c1ccc2c(c1)N(CC)C(=O)c1ccccc1S2	0	1	2	-10	83*	6	13	-9
CCCc1cc(=O)oc2cc(OCC(=O)NCc3cccs3)ccc12	-2	2	4	0	-4	-4	nt	nt
CC(C)(C)c1cc(C2=CSC3=NCCN23)cc(C(C)(C)C)c1O	-2	-1	-1	0	-2	2	nt	nt
N=C1/C(=C/c2ccc(-c3cccc(C(=O)O)c3)o2)C(=O)N=C2SC(CC(=O)N3CCOCC3)=NN12	25	2	56*	3	79*	33	58*	-13	Scp-1 Tm shift=2
CC(=O)Nc1nnc(SCC(=O)Nc2ccc3c(c2)OCCO3)s1	0	-1	2	4	-5	1	nt	nt
Cc1cccc(OCC(=O)N(Cc2ccco2)C2CCS(=O)(=O)C2)c1C (configuration not stated)	-2	1	0	-1	-7	-2	nt	nt
O=C(CN1C(=O)N/C(=C\c2ccccc2OCc2ccc(C(=O)O)cc2)C1=O)Nc1ccc(F)cc1	7	1	-2	11	70*	-17	65*	-20	Scp-1 Tm shift=-3
O=C(CSc1nnc(-c2ccccc2Cl)o1)N1CCOCC1	-1	-1	-1	4	-5	8	nt	nt
COc1cccc(NC(=O)NCc2ccccn2)c1	0	-1	1	1	1	0	nt	nt
O=C(N/N=C/c1ccc(Cl)cc1)c1cc2c(s1)-c1ccccc1CC2	-3	24	33	-7	101*	3	64*	-15	Scp-1 Tm shift=-18
Cc1ccc(S(=O)(=O)N(CCCO)CC(O)CON=C2c3ccccc3-c3ccccc32)cc1 (configuration not stated)	3	4	-35	14	61*	6	16	-10
NC(=O)Cn1ccc(O)c(Cc2ccc(Cl)cc2Cl)c1=O	0	0	0	1	-10	-1	nt	nt
SMILES	STEP inh	LMPTP inh	DNMT1 inh	Rpn11 inh	Scp1 inh	SUMO1 PPI mod	Scp1 confirm	Scp-1 MG ctr	others
CC(=O)Nc1cccc(C(=O)N/N=C/c2c[nH]c3ccccc23)c1	-2	-1	-1	0	-15	-10	nt	nt
O=C(COC(=O)C1=COCCO1)NCc1ccc(Cl)cc1	0	0	-6	-2	-6	-2	nt	nt
O=C(CCc1nnc2ccc(NCc3ccco3)nn12)Nc1ccccn1	3	-1	13	-2	59*	14	52*	-15	Scp-1 Tm shift=1
C=CCc1c(C)nc(-c2ccccc2)nc1N/N=C/c1ccccc1	2	4	0	5	-3	-5	nt	nt
Cc1ccc(C(=O)Nc2ccc3c(c2)C(=O)NC3=O)cc1	-2	-3	14	-5	-7	-5	nt	nt
COc1ccc(S(=O)(=O)Nc2cccc3c2O[C@H](CN(C)S(=O)(=O)c2ccccc2)[C@@H](C)CN([C@H](C)CO)C3=O)cc1	1	0	-3	0	-6	0	nt	nt
COc1ccc(NC(=S)N(CCN2CCOCC2)Cc2cc3cc4c(cc3[nH]c2=O)OCCO4)cc1	-3	1	-3	3	6	5	nt	nt
COc1ccc(C(=O)OCCc2ccc(O)cc2)cc1	-2	0	-2	-1	1	0	nt	nt
N#C/C(=C\C=C\c1ccccc1)c1nc(-c2ccc3c(c2)OCO3)cs1	-8	2	4	-29	-8	-11	nt	nt
Cc1ccc2oc(-c3ccc(NC(=O)c4ccncc4)cc3O)nc2c1	-1	4	34	20	5	-5	nt	nt
CC1=CC(C)(C)NC(=S)N1c1cccc(Cl)c1	0	-2	-2	-1	-10	3	nt	nt
Cc1ccc(OCC(=O)N2N=C(c3ccncc3)CC2(O)C(F)(F)F)cc1C (configuration not stated)	-1	1	-3	-2	103*	0	-1	-8
CC[C@H](C)NC(=O)c1ccc(Cn2c(=S)[nH]c3c([nH]c4ccc(OC)cc43)c2=O)cc1	2	-1	44	-8	57*	11	43*	-4	Scp-1 Tm shift=-17
CC(C)C(=O)Nc1ccc(S(=O)(=O)Nc2ccccn2)cc1	1	0	3	-1	-6	0	nt	nt
